Measured values from ChEMBL document CHEMBL1155442, “Click chemistry approach to new N-substituted aminocyclitols as potential pharmacological chaperones for Gaucher disease” (J Med Chem, 2010).
Calls of active or inactive are those of the source. The rule behind the calls is not given here.

Columns and labels:
[1] = Cytotoxicity against human fibroblast at 300 uM after 24 hrs by MTT assay; type: cell-based
[2] = biological target: T1, Lysosomal acid glucosylceramidase (Homo sapiens, UniProt P04062); test: Inhibition of recombinant beta-glucocerebrosidase at pH 7.4 after 10 mins by fluorimetry
T1 sequence (P04062 whole entry): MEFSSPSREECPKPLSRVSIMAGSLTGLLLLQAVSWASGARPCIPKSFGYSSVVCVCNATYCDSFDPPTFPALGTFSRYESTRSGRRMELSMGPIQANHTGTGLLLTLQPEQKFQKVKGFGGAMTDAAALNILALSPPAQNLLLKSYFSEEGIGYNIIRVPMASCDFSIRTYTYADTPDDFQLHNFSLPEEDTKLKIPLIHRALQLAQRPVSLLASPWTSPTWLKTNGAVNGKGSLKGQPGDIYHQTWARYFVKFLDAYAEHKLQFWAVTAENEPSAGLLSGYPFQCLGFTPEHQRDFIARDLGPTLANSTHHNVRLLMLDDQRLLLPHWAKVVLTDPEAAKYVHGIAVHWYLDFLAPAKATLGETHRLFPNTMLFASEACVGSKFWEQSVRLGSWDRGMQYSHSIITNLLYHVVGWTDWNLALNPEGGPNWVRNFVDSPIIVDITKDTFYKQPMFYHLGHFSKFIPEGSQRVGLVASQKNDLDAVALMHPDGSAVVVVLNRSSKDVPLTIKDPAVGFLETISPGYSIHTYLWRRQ

[3] = test system: Oryza sativa; test: Inhibition of rice alpha-glucosidase at 0.1 mM
[4] = biological target: T2, Lysosomal acid glucosylceramidase (Homo sapiens) (UniProt P04062); test: Inhibition of beta-glucocerebrosidase in human fibroblast at 50 uM after 24 hrs by fluorescence assay
T2 sequence (whole entry): T1 sequence (P04062 whole entry)
Procedure, shortened: (§1)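 Wild-type human fibroblasts exposed to compound for 24 h (10, 20 or 50 μM, as listed) with 5 mM substrate. Cellular GCase activity then measured.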

[5] = test system: Saccharomyces cerevisiae; test: Inhibition of yeast alpha-glucosidase at 0.1 mM
[6] = test system: Prunus dulcis; test: Inhibition of sweet almond beta-glucosidase at 0.1 mM
[7] = biological target: T3, Beta-galactosidase (Bos taurus) (UniProt Q58D55); test: Inhibition of bovine liver beta-galactosidase at 0.1 mM
T3 sequence (whole entry): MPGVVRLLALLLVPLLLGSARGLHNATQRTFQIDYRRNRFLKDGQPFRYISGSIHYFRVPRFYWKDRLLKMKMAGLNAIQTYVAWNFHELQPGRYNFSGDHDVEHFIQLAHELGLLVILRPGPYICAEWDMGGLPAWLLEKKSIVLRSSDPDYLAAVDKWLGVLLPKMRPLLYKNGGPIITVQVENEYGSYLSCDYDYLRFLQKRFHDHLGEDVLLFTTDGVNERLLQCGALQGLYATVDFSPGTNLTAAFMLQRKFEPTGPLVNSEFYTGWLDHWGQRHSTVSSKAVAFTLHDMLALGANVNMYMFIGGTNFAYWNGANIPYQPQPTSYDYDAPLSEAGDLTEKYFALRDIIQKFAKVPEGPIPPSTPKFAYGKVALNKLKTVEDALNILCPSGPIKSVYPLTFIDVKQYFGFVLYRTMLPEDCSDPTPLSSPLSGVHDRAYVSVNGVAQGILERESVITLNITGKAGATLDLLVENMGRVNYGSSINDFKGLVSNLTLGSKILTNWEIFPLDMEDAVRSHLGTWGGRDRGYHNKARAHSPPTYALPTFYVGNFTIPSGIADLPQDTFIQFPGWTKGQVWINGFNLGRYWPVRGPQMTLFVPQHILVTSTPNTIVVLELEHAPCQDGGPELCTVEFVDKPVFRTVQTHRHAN

[8] = biological target: T1, Lysosomal acid glucosylceramidase; test: Inhibition of recombinant beta-glucocerebrosidase at pH 5.2 after 10 mins by fluorimetry
[9] = test system: Oryza sativa; test: Inhibition of rice alpha-galactosidase at 0.1 mM
[10] = biological target: T1, Lysosomal acid glucosylceramidase; test: Inhibition of recombinant beta-glucocerebrosidase after 10 mins by fluorimetry
Procedure, shortened: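 Imiglucerase (0.1 mg/mL stock) in McIlvaine buffer, pH 5.2 or 7.4, with 0.2% sodium taurocholate and 0.1% Triton X-100. Preincubated 30 min at 37 °C with or without inhibitor. Then 4 mM 4-methylumbelliferyl-β-D-glucopyranoside added for 10 min at 37 °C. Stopped with glycine/NaOH pH 10.6; 4-MU read at ex 355/em 460 nm. IC50 from % activity vs log[I], at least five concentrations.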

[11] = Dissociation constant, pKa of the compound; type: physicochemical
[12] = biological target: T1, Lysosomal acid glucosylceramidase; test: Competitive inhibition of beta-glucocerebrosidase at pH 5.2 by Lineweaver-Burke plot analysis
[13] = biological target: T2, Lysosomal acid glucosylceramidase (Homo sapiens); test: Binding affinity to recombinant beta-glucocerebrosidase assessed as enzymatic activity at 50 uM after 20 mins by thermal stabilization assay relative to control
[14] = biological target: T2, Lysosomal acid glucosylceramidase (Homo sapiens); test: Binding affinity to recombinant beta-glucocerebrosidase assessed as enzymatic activity at 100 uM after 60 mins by thermal stabilization assay relative to control
[15] = biological target: T2, Lysosomal acid glucosylceramidase (Homo sapiens); test: Binding affinity to recombinant beta-glucocerebrosidase assessed as enzymatic activity at 50 uM after 60 mins by thermal stabilization assay relative to control
[16] = biological target: T2, Lysosomal acid glucosylceramidase (Homo sapiens); test: Inhibition of beta-glucocerebrosidase in human fibroblast at 20 uM after 24 hrs by fluorescence assay; procedure, shortened: as §1
[17] = Selectivity index, ratio of CC50 for human fibroblast to Ki for beta-glucocerebrosidase
[18] = biological target: T2, Lysosomal acid glucosylceramidase (Homo sapiens); test: Binding affinity to recombinant beta-glucocerebrosidase assessed as enzymatic activity at 150 uM after 40 mins by thermal stabilization assay relative to control
[19] = biological target: T2, Lysosomal acid glucosylceramidase (Homo sapiens); test: Binding affinity to recombinant beta-glucocerebrosidase assessed as enzymatic activity at 50 uM after 40 mins by thermal stabilization assay relative to control
[20] = biological target: T2, Lysosomal acid glucosylceramidase (Homo sapiens); test: Binding affinity to recombinant beta-glucocerebrosidase assessed as enzymatic activity at 150 uM after 60 mins by thermal stabilization assay relative to control
[21] = Cytotoxicity against human fibroblast after 24 hrs by MTT assay; type: cell-based; settings: human fibroblasts
[22] = biological target: T2, Lysosomal acid glucosylceramidase (Homo sapiens); test: Inhibition of beta-glucocerebrosidase in human fibroblast at 10 uM after 24 hrs by fluorescence assay; procedure, shortened: as §1
[23] = biological target: T2, Lysosomal acid glucosylceramidase (Homo sapiens); test: Binding affinity to recombinant beta-glucocerebrosidase assessed as enzymatic activity at 150 uM after 20 mins by thermal stabilization assay relative to control
[24] = biological target: T2, Lysosomal acid glucosylceramidase (Homo sapiens); test: Binding affinity to recombinant beta-glucocerebrosidase assessed as enzymatic activity at 100 uM after 40 mins by thermal stabilization assay relative to control
[25] = biological target: T2, Lysosomal acid glucosylceramidase (Homo sapiens); test: Binding affinity to recombinant beta-glucocerebrosidase assessed as enzymatic activity at 100 uM after 20 mins by thermal stabilization assay relative to control

Row | IC50 [2] [µM] | inhibition [3] | inhibition [4] | inhibition [5] | inhibition [6] | inhibition [7] | IC50 [8] [µM] | inhibition [9] | IC50 [10] [µM] | pKa [11] | Ki [12] [µM] | fold change (FC) [13] | fold change (FC) [14] | fold change (FC) [15] | fold change (FC) [18] | fold change (FC) [19] | fold change (FC) [20] | fold change (FC) [23] | fold change (FC) [24] | Structure (SMILES) | Activity [1] | further results
1 | – | – | – | – | – | – | – | – | – | – | – | – | – | – | – | – | – | – | – | CCCCN1C[C@H](O)[C@@H](O)[C@H](O)[C@H]1CO | Non-toxic | –
2 | 55.9 | inactive | < 5% | inactive | inactive | inactive | 167 | inactive | 166 | 9.1 | – | – | – | – | – | – | – | – | – | CCCCCCCCn1cc(CCN[C@H]2[C@H](O)[C@@H](O)[C@H](O)[C@@H](O)[C@@H]2O)nn1 | Non-toxic | –
3 | 25 | inactive | < 5% | inactive | inactive | inactive | 10.8 | inactive | 10.7 | 7.8 | 19.1 | – | – | – | – | – | – | – | – | O[C@@H]1[C@@H](O)[C@H](O)[C@@H](NCc2cn(CCc3ccccc3)nn2)[C@H](O)[C@H]1O | Non-toxic | –
4 | 0.2 | inactive | 50% | inactive | inactive | inactive | 0.2 | inactive | 0.224 | 7.1 | 0.33 | 2.06 | 13 | 9.95 | 7.23 | 5.69 | 15.5 | 2.34 | 6.71 | CCCCCCCCCn1cc(CN[C@H]2[C@H](O)[C@@H](O)[C@H](O)[C@@H](O)[C@@H]2O)nn1 | Non-toxic | Selectivity Index [17]: >=900; fold change (FC) [25]: 2.28
5 | 6.2 | inactive | < 5% | inactive | inactive | inactive | 7.4 | inactive | 7.41 | 7.1 | 2.4 | – | – | – | – | – | – | – | – | CCCOCCCCCCn1cc(CN[C@H]2[C@H](O)[C@@H](O)[C@H](O)[C@@H](O)[C@@H]2O)nn1 | Non-toxic | –
6 | 1.2 | inactive | 20% | inactive | inactive | inactive | 3.5 | inactive | 3.47 | 9.9 | 7.6 | – | – | – | – | – | – | – | – | CCCCCCCCCCn1cc(CCCN[C@H]2[C@H](O)[C@@H](O)[C@H](O)[C@@H](O)[C@@H]2O)nn1 | – | CC50 at 24 h [21]: 170 µM
7 | – | inactive | < 5% | inactive | inactive | inactive | 178 | inactive | 178 | 7.2 | – | – | – | – | – | – | – | – | – | CCCCn1cc(CN[C@H]2[C@H](O)[C@@H](O)[C@H](O)[C@@H](O)[C@@H]2O)nn1 | Non-toxic | –
8 | 1.1 | inactive | 20% | inactive | inactive | inactive | 1 | inactive | 1.05 | 7.7 | 1.8 | – | – | – | – | – | – | – | – | CCCCCCCCn1cc(CN[C@H]2[C@H](O)[C@@H](O)[C@H](O)[C@@H](O)[C@@H]2O)nn1 | Non-toxic | –
9 | 18.2 | inactive | 40% | inactive | inactive | inactive | 35.4 | inactive | 35.5 | 9.4 | 19.9 | – | – | – | – | – | – | – | – | CCCCCCCCn1cc(CCCN[C@H]2[C@H](O)[C@@H](O)[C@H](O)[C@@H](O)[C@@H]2O)nn1 | – | CC50 at 24 h [21]: 97 µM
10 | 11 | inactive | < 5% | inactive | inactive | inactive | 44.7 | inactive | 44.7 | 9.1 | – | 2.22 | 7.6 | 4.62 | 6.1 | 4.54 | 9.44 | 2.37 | 5.75 | CCCCCCCCCn1cc(CCN[C@H]2[C@H](O)[C@@H](O)[C@H](O)[C@@H](O)[C@@H]2O)nn1 | Non-toxic | fold change (FC) [25]: 2.32
11 | – | – | – | – | – | – | – | – | – | – | – | – | – | – | – | – | – | – | – | CCCCCCCCCN1C[C@H](O)[C@@H](O)[C@H](O)[C@H]1CO | Non-toxic | –

Row | Structure (SMILES) | IC50 [2] [µM] | inhibition [3] | inhibition [4] | inhibition [5] | inhibition [6] | inhibition [7] | IC50 [8] [µM] | inhibition [9] | IC50 [10] [µM] | pKa [11] | Ki [12] [µM] | fold change (FC) [13] | fold change (FC) [14] | fold change (FC) [15] | fold change (FC) [18] | fold change (FC) [19] | fold change (FC) [20] | fold change (FC) [23] | fold change (FC) [24] | Activity [1] | further results
12 | CCCCCCCCCCCCCCn1cc(CN[C@H]2[C@H](O)[C@@H](O)[C@H](O)[C@@H](O)[C@@H]2O)nn1 | 0.1 | inactive | Toxic | inactive | inactive | inactive | 0.09 | inactive | 0.0891 | 7.7 | 0.08 | 2.82 | 13.2 | 13.8 | 5.91 | 7.86 | 9.4 | 2.67 | 7.48 | – | inhibition [16]: Toxic; Selectivity Index [17]: 237; CC50 at 24 h [21]: 19 µM; inhibition [22]: 93%; fold change (FC) [25]: 2.88
13 | CCCCCCCCCCN[C@H]1[C@H](O)[C@@H](O)[C@H](O)[C@@H](O)[C@@H]1O | – | – | – | – | – | – | 1.8 | – | – | – | 0.3 | 1.29 | 4.89 | 2.24 | 5.85 | 2.33 | 11.3 | 1.99 | 4.49 | Non-toxic | fold change (FC) [25]: 1.84
